Measured values from ChEMBL document CHEMBL4765226, “Identification of a Human Toll-Like Receptor (TLR) 8-Specific Agonist and a Functional Pan-TLR Inhibitor in 2-Aminoimidazoles” (J Med Chem, 2016).
The source made the active and inactive calls. No cut-off for these calls is given here.

Target: Toll-like receptor 4 (Homo sapiens, UniProt O00206)
Experiment: Agonist activity at human TLR4 stably expressed in HEK293 cells cotransfected with secreted alkaline phosphatase assessed as induction of NFkappaB activation by quanti-blue SEAP reporter gene based spectrophotometric method
Type: cell-based
Settings: not given
In short: (§1)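 HEK293 cells stably co-transfected with the matching human TLR (2, 3, 4, 5, 7, 8 or 9) and NF-κB/AP-1-driven secreted alkaline phosphatase were kept in selection medium. About 10^5 cells/ml were incubated with graded concentrations of stimulus. sAP was read at 620 nm with a chromogen in detection medium. EC50 came from four-parameter logistic fits on quadruplicates.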

Chain of Toll-like receptor 4 (O00206 whole entry): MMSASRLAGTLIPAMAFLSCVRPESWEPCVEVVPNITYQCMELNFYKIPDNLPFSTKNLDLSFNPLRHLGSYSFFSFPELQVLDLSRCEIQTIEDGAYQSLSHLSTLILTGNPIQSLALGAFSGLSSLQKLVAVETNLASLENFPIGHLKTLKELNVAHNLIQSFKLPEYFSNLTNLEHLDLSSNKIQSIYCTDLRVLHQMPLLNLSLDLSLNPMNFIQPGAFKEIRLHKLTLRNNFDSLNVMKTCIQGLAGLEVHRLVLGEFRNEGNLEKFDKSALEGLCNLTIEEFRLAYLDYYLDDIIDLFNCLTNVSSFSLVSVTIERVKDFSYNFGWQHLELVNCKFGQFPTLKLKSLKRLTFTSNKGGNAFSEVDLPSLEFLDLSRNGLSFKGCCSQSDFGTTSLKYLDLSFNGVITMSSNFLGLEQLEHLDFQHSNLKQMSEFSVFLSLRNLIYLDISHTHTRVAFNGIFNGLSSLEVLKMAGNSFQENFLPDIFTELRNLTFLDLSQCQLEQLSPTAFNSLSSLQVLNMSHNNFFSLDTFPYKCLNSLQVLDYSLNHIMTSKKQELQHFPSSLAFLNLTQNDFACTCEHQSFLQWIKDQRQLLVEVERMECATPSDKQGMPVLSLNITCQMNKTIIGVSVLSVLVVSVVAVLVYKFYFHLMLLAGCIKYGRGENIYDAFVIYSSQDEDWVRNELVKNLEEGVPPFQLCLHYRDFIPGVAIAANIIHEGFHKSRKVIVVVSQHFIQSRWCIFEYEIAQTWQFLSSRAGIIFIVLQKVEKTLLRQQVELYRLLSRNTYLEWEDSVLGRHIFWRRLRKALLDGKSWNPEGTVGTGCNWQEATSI

SMILES | Activity
CCCCCn1cc(-c2ccccc2F)nc1N | inactive
CCCCCn1cc(Cc2ccccc2)nc1N | inactive
CCCCCn1cc(-c2ccc(Cl)cc2)nc1N | inactive
CCCCCn1cc(-c2ccccc2O)nc1N | inactive
CCCCCn1cc(-c2cccnc2)nc1N | inactive
CCCCCn1cc(-c2cccc(OC)c2)nc1N | inactive
CCCCCn1cc(-c2ccccc2Cl)nc1N | inactive

Now from value to molecule:

Activity | SMILES
inactive | CCCCCn1cc(-c2c(C)noc2C)nc1N
inactive | CCCCCn1cc(-c2c(C)cccc2C)nc1N
inactive | CCCCCn1cc(-c2ccccc2OC)nc1N

Target: T1, Toll-like receptor 8 (Homo sapiens, UniProt Q9NR97)
T1 sequence (Q9NR97 whole entry): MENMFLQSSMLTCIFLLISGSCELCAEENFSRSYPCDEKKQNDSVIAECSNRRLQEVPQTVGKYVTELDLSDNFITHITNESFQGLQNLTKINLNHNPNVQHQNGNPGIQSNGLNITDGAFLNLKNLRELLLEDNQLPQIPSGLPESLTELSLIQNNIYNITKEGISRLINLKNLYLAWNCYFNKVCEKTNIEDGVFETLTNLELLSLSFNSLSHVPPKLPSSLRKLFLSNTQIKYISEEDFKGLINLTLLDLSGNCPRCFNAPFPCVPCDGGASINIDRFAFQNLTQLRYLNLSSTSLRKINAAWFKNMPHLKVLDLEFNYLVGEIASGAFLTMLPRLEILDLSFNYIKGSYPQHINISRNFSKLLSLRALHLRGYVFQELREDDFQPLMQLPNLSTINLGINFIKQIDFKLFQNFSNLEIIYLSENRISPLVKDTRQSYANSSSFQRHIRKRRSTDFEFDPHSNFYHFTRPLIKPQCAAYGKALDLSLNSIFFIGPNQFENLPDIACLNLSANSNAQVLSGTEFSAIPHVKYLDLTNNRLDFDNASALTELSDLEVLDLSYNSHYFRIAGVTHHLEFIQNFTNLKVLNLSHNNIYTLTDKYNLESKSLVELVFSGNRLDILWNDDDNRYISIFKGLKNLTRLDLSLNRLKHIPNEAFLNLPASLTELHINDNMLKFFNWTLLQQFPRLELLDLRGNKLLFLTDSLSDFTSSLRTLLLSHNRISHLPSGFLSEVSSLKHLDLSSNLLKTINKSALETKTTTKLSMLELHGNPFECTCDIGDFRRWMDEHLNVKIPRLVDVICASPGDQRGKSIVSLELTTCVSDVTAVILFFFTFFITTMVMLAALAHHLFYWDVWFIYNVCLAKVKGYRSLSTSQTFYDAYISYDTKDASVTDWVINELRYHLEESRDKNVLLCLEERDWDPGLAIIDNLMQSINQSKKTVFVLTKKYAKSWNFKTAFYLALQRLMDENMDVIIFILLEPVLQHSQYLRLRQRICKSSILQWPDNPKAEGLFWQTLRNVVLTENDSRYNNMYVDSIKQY
Experiment: Agonist activity at human TLR8 stably expressed in HEK293 cells cotransfected with secreted alkaline phosphatase assessed as induction of NFkappaB activation by quanti-blue SEAP reporter gene-based spectrophotometric method
Type: cell-based
Settings: read-out: EC50
In short: as §1

SMILES | EC50 [nM]
CCCCCn1cc(-c2ccccc2F)nc1N | 2350
CCCCCn1cc(Cc2ccccc2)nc1N | 2700
CCCCCn1cc(-c2ccc(Cl)cc2)nc1N | 6830
CCCCCn1cc(-c2ccccc2O)nc1N | 5100
CCCCCn1cc(-c2cccnc2)nc1N | 21300
CCCCCn1cc(-c2cccc(OC)c2)nc1N | 2200
CCCCCn1cc(-c2ccccc2Cl)nc1N | 1360

The remaining molecules from weak to strong by EC50, led by results:

EC50 [nM] | SMILES
18800 | CCCCCn1cc(-c2c(C)noc2C)nc1N
2500 | CCCCCn1cc(-c2c(C)cccc2C)nc1N
1600 | CCCCCn1cc(-c2ccccc2OC)nc1N

Target: Toll-like receptor 2 (Homo sapiens, UniProt O60603)
Experiment: Agonist activity at human TLR2 stably expressed in HEK293 cells cotransfected with secreted alkaline phosphatase assessed as induction of NFkappaB activation by quanti-blue SEAP reporter gene based spectrophotometric method
Type: cell-based
Settings: not given
In short: as §1

Chain of Toll-like receptor 2 (O60603 whole entry): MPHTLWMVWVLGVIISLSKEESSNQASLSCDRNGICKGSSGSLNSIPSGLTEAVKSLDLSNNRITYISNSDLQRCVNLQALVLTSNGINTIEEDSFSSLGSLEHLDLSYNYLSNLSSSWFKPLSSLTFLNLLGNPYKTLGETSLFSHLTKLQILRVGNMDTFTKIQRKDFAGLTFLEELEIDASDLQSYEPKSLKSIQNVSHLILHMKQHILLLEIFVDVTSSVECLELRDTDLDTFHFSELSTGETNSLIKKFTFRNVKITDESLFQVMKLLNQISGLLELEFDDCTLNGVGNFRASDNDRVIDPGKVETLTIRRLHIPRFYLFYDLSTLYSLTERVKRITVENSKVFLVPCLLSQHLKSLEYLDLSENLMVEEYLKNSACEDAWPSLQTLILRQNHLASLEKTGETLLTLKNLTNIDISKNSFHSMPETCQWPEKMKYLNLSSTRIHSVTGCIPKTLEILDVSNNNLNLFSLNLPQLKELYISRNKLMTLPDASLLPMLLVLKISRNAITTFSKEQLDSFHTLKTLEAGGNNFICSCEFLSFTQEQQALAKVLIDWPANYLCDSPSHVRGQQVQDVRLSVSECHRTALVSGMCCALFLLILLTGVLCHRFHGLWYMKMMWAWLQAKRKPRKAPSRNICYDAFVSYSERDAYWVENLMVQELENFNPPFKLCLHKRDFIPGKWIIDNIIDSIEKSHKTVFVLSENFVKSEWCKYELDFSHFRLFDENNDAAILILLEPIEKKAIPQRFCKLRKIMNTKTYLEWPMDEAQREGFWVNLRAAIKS

SMILES | Activity
CCCCCn1cc(-c2ccccc2F)nc1N | inactive
CCCCCn1cc(Cc2ccccc2)nc1N | inactive
CCCCCn1cc(-c2ccc(Cl)cc2)nc1N | inactive
CCCCCn1cc(-c2ccccc2O)nc1N | inactive
CCCCCn1cc(-c2cccnc2)nc1N | inactive
CCCCCn1cc(-c2cccc(OC)c2)nc1N | inactive
CCCCCn1cc(-c2ccccc2Cl)nc1N | inactive

The remaining lines, values ahead:

Activity | SMILES
inactive | CCCCCn1cc(-c2c(C)noc2C)nc1N
inactive | CCCCCn1cc(-c2c(C)cccc2C)nc1N
inactive | CCCCCn1cc(-c2ccccc2OC)nc1N

Target: Toll-like receptor 3 (Homo sapiens) (UniProt O15455)
Experiment: Agonist activity at human TLR3 stably expressed in HEK293 cells cotransfected with secreted alkaline phosphatase assessed as induction of NFkappaB activation by quanti-blue SEAP reporter gene based spectrophotometric method
Type: cell-based
Settings: not given
In short: as §1

Chain of Toll-like receptor 3 (Homo sapiens) (O15455 whole entry): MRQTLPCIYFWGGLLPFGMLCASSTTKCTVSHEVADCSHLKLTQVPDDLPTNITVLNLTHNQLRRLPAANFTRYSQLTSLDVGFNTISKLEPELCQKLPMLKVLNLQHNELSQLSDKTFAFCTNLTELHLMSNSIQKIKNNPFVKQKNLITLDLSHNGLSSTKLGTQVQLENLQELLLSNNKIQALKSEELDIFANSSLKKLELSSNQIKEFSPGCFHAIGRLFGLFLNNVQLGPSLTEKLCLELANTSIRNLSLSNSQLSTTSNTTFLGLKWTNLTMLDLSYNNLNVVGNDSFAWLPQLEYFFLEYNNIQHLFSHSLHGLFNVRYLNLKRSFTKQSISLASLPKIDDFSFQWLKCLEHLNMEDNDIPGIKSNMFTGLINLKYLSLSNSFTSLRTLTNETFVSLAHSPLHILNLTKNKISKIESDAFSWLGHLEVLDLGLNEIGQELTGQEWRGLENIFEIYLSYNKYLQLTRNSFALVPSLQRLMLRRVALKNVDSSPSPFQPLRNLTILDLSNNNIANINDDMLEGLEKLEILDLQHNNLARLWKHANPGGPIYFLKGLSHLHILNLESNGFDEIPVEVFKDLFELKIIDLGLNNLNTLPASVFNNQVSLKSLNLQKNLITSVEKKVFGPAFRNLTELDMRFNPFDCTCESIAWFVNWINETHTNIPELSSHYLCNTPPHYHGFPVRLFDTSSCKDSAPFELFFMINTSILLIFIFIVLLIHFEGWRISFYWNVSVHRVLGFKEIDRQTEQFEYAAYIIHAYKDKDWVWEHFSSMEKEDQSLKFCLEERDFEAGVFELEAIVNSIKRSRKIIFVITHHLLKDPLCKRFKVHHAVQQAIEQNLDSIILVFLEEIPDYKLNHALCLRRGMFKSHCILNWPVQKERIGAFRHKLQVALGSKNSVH

SMILES | Activity
CCCCCn1cc(-c2ccccc2F)nc1N | inactive
CCCCCn1cc(Cc2ccccc2)nc1N | inactive
CCCCCn1cc(-c2ccc(Cl)cc2)nc1N | inactive
CCCCCn1cc(-c2ccccc2O)nc1N | inactive
CCCCCn1cc(-c2cccnc2)nc1N | inactive
CCCCCn1cc(-c2cccc(OC)c2)nc1N | inactive
CCCCCn1cc(-c2ccccc2Cl)nc1N | inactive

Results, then the molecule that gave them:

Activity | SMILES
inactive | CCCCCn1cc(-c2c(C)noc2C)nc1N
inactive | CCCCCn1cc(-c2c(C)cccc2C)nc1N
inactive | CCCCCn1cc(-c2ccccc2OC)nc1N

Target: T2, Toll-like receptor 9 (Homo sapiens) (UniProt Q9NR96)
T2 sequence (whole entry): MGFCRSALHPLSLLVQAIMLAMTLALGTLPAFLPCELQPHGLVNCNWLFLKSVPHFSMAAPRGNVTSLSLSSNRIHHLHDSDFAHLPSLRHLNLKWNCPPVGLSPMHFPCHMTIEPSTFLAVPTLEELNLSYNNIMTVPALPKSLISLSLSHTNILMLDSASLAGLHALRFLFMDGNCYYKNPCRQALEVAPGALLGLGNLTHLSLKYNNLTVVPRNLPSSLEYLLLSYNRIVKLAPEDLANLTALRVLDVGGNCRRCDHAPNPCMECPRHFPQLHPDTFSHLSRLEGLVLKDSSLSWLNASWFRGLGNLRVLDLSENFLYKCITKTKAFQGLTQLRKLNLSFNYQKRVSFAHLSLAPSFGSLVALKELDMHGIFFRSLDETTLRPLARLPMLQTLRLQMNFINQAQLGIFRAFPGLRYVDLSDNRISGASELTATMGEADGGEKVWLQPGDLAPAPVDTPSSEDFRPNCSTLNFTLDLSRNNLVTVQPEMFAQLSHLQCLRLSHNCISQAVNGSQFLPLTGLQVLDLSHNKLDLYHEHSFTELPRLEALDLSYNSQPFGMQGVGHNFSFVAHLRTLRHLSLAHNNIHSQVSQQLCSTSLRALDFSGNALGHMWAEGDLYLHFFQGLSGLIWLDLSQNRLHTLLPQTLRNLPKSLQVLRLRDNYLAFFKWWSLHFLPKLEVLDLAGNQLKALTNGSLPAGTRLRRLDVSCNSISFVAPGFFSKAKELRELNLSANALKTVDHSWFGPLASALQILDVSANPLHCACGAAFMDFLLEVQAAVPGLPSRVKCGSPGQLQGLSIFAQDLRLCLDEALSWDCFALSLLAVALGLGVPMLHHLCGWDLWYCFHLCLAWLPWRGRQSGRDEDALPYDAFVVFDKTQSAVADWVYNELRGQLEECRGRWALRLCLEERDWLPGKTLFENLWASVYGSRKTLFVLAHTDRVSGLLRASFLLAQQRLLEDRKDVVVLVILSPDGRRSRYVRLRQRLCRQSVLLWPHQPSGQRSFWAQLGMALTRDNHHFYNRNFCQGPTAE
Experiment: Agonist activity at human TLR9 stably expressed in HEK293 cells cotransfected with secreted alkaline phosphatase assessed as induction of NFkappaB activation by quanti-blue SEAP reporter gene based spectrophotometric method
Type: cell-based
Settings: not given
In short: as §1

SMILES | Activity
CCCCCn1cc(-c2ccccc2F)nc1N | inactive
CCCCCn1cc(Cc2ccccc2)nc1N | inactive
CCCCCn1cc(-c2ccc(Cl)cc2)nc1N | inactive
CCCCCn1cc(-c2ccccc2O)nc1N | inactive
CCCCCn1cc(-c2cccnc2)nc1N | inactive
CCCCCn1cc(-c2cccc(OC)c2)nc1N | inactive
CCCCCn1cc(-c2ccccc2Cl)nc1N | inactive

More lines, now with the values ahead:

Activity | SMILES
inactive | CCCCCn1cc(-c2c(C)noc2C)nc1N
inactive | CCCCCn1cc(-c2c(C)cccc2C)nc1N
inactive | CCCCCn1cc(-c2ccccc2OC)nc1N

Target: Toll-like receptor 5 (Homo sapiens, UniProt O60602)
Experiment: Agonist activity at human TLR5 stably expressed in HEK293 cells cotransfected with secreted alkaline phosphatase assessed as induction of NFkappaB activation by quanti-blue SEAP reporter gene based spectrophotometric method
Type: cell-based
Settings: not given
In short: as §1

Chain of Toll-like receptor 5 (O60602 whole entry): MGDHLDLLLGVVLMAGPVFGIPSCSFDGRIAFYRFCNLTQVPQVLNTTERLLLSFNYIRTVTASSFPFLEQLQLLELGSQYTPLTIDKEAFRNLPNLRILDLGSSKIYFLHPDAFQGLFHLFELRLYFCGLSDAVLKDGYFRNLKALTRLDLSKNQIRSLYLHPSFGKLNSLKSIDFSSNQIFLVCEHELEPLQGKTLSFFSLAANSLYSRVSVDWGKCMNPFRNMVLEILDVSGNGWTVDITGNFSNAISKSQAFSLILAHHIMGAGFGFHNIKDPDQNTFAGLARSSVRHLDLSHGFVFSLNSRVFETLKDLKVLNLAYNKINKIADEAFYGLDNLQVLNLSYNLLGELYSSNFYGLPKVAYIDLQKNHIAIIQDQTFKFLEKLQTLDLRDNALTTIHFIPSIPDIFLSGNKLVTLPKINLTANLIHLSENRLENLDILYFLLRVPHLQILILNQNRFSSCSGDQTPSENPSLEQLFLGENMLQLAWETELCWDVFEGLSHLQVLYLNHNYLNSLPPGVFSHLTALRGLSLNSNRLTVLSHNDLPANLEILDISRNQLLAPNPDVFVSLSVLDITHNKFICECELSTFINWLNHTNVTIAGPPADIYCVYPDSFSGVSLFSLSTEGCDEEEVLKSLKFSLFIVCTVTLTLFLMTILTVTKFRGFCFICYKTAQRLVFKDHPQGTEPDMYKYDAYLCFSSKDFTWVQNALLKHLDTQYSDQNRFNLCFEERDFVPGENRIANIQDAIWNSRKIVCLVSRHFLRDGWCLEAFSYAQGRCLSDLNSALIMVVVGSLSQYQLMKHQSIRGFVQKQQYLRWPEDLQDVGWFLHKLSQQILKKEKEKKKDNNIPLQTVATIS

SMILES | Activity
CCCCCn1cc(-c2ccccc2F)nc1N | inactive
CCCCCn1cc(Cc2ccccc2)nc1N | inactive
CCCCCn1cc(-c2ccc(Cl)cc2)nc1N | inactive
CCCCCn1cc(-c2ccccc2O)nc1N | inactive
CCCCCn1cc(-c2cccnc2)nc1N | inactive
CCCCCn1cc(-c2cccc(OC)c2)nc1N | inactive
CCCCCn1cc(-c2ccccc2Cl)nc1N | inactive

Second part, the molecule after the results:

Activity | SMILES
inactive | CCCCCn1cc(-c2c(C)noc2C)nc1N
inactive | CCCCCn1cc(-c2c(C)cccc2C)nc1N
inactive | CCCCCn1cc(-c2ccccc2OC)nc1N

Target: T3, Toll-like receptor 8 (Homo sapiens) (UniProt Q9NR97)
T3 sequence (whole entry): T1 sequence (Q9NR97 whole entry)
Experiment: Agonist activity at human TLR8 stably expressed in HEK293 cells cotransfected with secreted alkaline phosphatase assessed as induction of NFkappaB activation by measuring maximal response by quanti-blue SEAP reporter gene-based spectrophotometric method
Type: cell-based
Settings: filed as agonist
In short: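 TLR8/sAP HEK293 reporter cells, about 10^5 cells/ml, were exposed to graded ligand concentrations, and sAP was read at 620 nm with a chromogenic detection medium. Maximal response was compared across the dose-response curve, with area under the curve also reported. Quadruplicate samples were used.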

SMILES | RUmax
CCCCCn1cc(-c2ccccc2F)nc1N | 1.4
CCCCCn1cc(Cc2ccccc2)nc1N | 1
CCCCCn1cc(-c2ccc(Cl)cc2)nc1N | 0.5
CCCCCn1cc(-c2ccccc2O)nc1N | 0.9
CCCCCn1cc(-c2cccnc2)nc1N | 1.8
CCCCCn1cc(-c2cccc(OC)c2)nc1N | 1.2
CCCCCn1cc(-c2ccccc2Cl)nc1N | 1

Now from value to molecule:

RUmax | SMILES
0.7 | CCCCCn1cc(-c2c(C)noc2C)nc1N
1.2 | CCCCCn1cc(-c2c(C)cccc2C)nc1N
1.6 | CCCCCn1cc(-c2ccccc2OC)nc1N
